Data taken from the M2OR odorant receptor database.
Numbering of substitutions follows the chain as printed.

What was measured:
Conditions in all cases: stereoisomer not certain
OR8D1 (Homo sapiens) = target: T1, OR8D1 (Homo sapiens) (UniProt Q8WZ84)
T1 sequence (whole entry): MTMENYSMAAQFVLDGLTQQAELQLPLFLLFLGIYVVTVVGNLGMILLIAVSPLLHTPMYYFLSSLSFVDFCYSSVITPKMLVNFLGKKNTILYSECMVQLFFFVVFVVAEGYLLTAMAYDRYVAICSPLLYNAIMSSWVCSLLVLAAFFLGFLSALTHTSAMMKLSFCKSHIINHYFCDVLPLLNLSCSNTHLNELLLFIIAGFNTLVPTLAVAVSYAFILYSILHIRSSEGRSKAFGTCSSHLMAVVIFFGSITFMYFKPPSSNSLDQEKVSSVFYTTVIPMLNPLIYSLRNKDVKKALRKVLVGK
In short: (§1)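 Each entry records the cell line, G-protein, co-transfected protein and tags used. Methods varied with the source, often transient luciferase assays in mammalian cell lines. A receptor–molecule pair is called responsive (active) if the original authors judged its signal statistically different from baseline and non-responsive (inactive) otherwise.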

OR8B3 H20R Q24R M114I = tested on: T2, OR8B3 H20R Q24R M114I
T2 sequence (whole entry): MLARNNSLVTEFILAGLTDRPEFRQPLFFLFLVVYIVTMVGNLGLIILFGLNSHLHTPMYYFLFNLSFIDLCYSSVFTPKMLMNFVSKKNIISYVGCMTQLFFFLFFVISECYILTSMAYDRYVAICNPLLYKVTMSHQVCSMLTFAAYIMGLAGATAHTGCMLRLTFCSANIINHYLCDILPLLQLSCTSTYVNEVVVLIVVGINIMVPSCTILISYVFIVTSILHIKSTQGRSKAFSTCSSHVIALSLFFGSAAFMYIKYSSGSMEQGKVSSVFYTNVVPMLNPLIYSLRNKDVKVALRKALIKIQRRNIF
In short: as §1

OR8B3 H20R Q24R Y113H = tested on: T3, OR8B3 H20R Q24R Y113H
T3 sequence (whole entry): T2 sequence (whole entry) with Y113H, I114M
In short: as §1

OR8B3 H20R Q24R = tested on: T4, OR8B3 H20R Q24R
T4 sequence (whole entry): T2 sequence (whole entry) with I114M
In short: as §1

OR8B4 (Homo sapiens) = target: T5, OR8B4 (Homo sapiens) (UniProt Q96RC9)
T5 sequence (whole entry): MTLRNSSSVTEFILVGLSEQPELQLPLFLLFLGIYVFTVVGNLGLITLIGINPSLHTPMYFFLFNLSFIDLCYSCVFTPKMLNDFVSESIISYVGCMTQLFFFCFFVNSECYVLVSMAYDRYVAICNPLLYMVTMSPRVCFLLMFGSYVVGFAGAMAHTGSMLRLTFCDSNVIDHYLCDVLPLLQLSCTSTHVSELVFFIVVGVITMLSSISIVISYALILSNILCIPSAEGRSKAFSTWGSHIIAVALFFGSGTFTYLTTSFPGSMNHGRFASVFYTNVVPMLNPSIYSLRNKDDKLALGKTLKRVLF
In short: as §1

OR8B4 = tested on: T6, OR8B4
T6 sequence (whole entry): T5 sequence (whole entry) with E22G
In short: as §1

OR8B8 (Homo sapiens) = target: T7, OR8B8 (Homo sapiens) (UniProt Q15620)
T7 sequence (whole entry): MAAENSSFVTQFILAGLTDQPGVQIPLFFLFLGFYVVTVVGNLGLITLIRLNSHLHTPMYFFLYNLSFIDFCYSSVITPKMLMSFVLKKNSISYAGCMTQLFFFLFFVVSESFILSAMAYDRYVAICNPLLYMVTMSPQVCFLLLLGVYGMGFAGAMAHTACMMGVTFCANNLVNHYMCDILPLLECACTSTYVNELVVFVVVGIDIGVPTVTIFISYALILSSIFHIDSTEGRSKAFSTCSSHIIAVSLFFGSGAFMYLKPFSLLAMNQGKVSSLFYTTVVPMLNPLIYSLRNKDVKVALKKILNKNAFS
In short: as §1

OR8B8 L101P = tested on: T8, OR8B8 L101P
T8 sequence (whole entry): T7 sequence (whole entry) with L101P
In short: as §1

OR8D1 C127G L194P = tested on: T9, OR8D1 C127G L194P
T9 sequence (whole entry): T1 sequence (whole entry) with C127G, L194P
In short: as §1

OR8D1 L194P = tested on: T10, OR8D1 L194P
T10 sequence (whole entry): T1 sequence (whole entry) with L194P
In short: as §1

OR8D2 (Homo sapiens) = target: T11, OR8D2 (Homo sapiens) (UniProt Q9GZM6)
T11 sequence (whole entry): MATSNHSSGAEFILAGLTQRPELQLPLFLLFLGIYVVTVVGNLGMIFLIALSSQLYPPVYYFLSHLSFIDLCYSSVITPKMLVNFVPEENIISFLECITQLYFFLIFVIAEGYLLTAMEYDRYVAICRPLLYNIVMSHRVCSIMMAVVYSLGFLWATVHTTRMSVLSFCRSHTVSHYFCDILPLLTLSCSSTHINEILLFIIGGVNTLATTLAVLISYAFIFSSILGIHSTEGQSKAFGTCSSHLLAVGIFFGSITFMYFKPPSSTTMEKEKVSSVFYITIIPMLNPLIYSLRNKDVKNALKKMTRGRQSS
In short: as §1

OR8D4 (Homo sapiens) = target: T12, OR8D4 (Homo sapiens) (UniProt Q8NGM9)
T12 sequence (whole entry): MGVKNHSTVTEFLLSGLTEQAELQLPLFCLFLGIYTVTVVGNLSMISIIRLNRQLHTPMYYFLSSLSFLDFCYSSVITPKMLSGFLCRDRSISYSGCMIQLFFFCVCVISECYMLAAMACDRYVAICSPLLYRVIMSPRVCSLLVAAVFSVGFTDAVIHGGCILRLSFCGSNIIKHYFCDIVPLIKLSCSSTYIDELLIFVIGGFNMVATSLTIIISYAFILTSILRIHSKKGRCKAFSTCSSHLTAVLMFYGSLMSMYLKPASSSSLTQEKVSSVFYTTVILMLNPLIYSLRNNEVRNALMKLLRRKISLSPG
In short: as §1

OR8D4 C120Y R133K = tested on: T13, OR8D4 C120Y R133K
T13 sequence (whole entry): T12 sequence (whole entry) with C120Y, R133K
In short: as §1

OR8G1 (Homo sapiens) = target: T14, OR8G1 (Homo sapiens) (UniProt Q15617)
T14 sequence (whole entry): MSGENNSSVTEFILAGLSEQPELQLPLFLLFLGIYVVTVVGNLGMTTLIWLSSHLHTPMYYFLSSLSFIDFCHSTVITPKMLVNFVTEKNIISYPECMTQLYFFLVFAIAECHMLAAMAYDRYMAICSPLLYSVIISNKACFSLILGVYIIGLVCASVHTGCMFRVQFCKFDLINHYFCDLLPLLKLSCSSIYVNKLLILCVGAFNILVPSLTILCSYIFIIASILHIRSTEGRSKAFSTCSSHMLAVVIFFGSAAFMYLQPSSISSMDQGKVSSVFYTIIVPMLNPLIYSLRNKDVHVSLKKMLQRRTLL
In short: as §1

OR8G5 (Homo sapiens) = target: T15, OR8G5 (Homo sapiens) (UniProt Q8NG78)
T15 sequence (whole entry): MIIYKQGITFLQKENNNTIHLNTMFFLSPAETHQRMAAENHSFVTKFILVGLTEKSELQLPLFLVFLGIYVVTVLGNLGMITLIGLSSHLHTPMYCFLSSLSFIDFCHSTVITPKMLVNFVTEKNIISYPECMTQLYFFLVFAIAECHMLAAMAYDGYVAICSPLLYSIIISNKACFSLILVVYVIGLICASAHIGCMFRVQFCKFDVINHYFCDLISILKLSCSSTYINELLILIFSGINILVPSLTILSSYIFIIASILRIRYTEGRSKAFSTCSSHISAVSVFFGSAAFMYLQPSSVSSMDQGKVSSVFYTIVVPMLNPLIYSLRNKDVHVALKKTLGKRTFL
In short: as §1

OR8H1 (Homo sapiens) = target: T16, OR8H1 (Homo sapiens) (UniProt Q8NGG4)
T16 sequence (whole entry): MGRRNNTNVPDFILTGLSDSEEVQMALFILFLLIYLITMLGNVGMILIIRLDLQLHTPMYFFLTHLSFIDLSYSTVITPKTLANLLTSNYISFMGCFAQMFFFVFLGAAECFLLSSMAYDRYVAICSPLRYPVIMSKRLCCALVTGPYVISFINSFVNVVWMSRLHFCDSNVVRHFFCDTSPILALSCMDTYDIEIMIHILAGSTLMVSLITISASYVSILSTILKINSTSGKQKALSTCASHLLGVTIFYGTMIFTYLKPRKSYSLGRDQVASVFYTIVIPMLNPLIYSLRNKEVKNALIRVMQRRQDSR
In short: as §1

OR8H2 (Homo sapiens) = target: T17, OR8H2 (Homo sapiens) (UniProt Q8N162)
T17 sequence (whole entry): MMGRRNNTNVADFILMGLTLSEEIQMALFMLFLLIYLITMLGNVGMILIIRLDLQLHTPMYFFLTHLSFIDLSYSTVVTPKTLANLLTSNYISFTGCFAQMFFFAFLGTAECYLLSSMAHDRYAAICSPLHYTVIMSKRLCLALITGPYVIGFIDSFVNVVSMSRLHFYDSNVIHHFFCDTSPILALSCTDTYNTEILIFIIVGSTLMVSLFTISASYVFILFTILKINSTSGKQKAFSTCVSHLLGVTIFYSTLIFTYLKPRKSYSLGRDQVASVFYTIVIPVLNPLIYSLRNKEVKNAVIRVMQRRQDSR
In short: as §1

OR8H2 H120Y Y169C V284M = tested on: T18, OR8H2 H120Y Y169C V284M
T18 sequence (whole entry): T17 sequence (whole entry) with H120Y, Y169C, V284M
In short: as §1

OR8H3 (Homo sapiens) = target: T19, OR8H3 (Homo sapiens) (UniProt Q8N146)
T19 sequence (whole entry): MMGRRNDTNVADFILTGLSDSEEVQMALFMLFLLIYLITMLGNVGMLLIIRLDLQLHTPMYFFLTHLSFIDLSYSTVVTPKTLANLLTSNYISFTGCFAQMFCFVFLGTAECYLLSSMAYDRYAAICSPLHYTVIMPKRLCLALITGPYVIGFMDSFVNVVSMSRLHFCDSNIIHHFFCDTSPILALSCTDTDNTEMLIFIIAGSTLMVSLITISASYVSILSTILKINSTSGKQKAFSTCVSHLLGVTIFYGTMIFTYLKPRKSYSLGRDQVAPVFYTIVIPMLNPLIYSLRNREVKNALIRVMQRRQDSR
In short: as §1

OR8H3 = tested on: T20, OR8H3
T20 sequence (whole entry): T19 sequence (whole entry) with P137S
In short: as §1

Measured: odorant receptor agonist call

CCCCC=CC=O
inactive: OR8D1 (Homo sapiens)

CCC1OC(C)=C(O)C1=O (centres undefined)
inactive: all assays above

CCCCCCCCCC(=O)[O-].[H+]
inactive: OR8D1 (Homo sapiens)

CCCCCC(=O)C(C)C(C)=O (centres undefined)
inactive: OR8B4 (Homo sapiens) | OR8B8 (Homo sapiens) | OR8D1 (Homo sapiens) | OR8D2 (Homo sapiens) | OR8D4 (Homo sapiens) | OR8G1 (Homo sapiens) | OR8G5 (Homo sapiens) | OR8H1 (Homo sapiens) | OR8H2 (Homo sapiens) | OR8H3 (Homo sapiens)

CCCSSSCCC
inactive: OR8D1 (Homo sapiens)

CCCCCCC=CC=O
inactive: OR8D1 (Homo sapiens)

CC(CO)CS (centres undefined)
inactive: OR8B4 (Homo sapiens) | OR8B8 (Homo sapiens) | OR8D1 (Homo sapiens) | OR8D2 (Homo sapiens) | OR8D4 (Homo sapiens) | OR8G1 (Homo sapiens) | OR8G5 (Homo sapiens) | OR8H1 (Homo sapiens) | OR8H2 (Homo sapiens) | OR8H3 (Homo sapiens)

CCC(S)C(C)CO (centres undefined)
inactive: OR8B4 (Homo sapiens) | OR8B8 (Homo sapiens) | OR8D1 (Homo sapiens) | OR8D2 (Homo sapiens) | OR8D4 (Homo sapiens) | OR8G1 (Homo sapiens) | OR8G5 (Homo sapiens) | OR8H1 (Homo sapiens) | OR8H2 (Homo sapiens) | OR8H3 (Homo sapiens)

CC(C)=CCCC(C)=CCO
inactive: OR8D1 (Homo sapiens)

CCC(=O)C1=NCCC1
inactive: OR8D1 (Homo sapiens)

C=CC(=O)CC=CCC
inactive: OR8D1 (Homo sapiens)

CC1CCCCCCCCCCCCC(=O)C1 (centres undefined)
inactive: OR8B4 (Homo sapiens) | OR8B8 (Homo sapiens) | OR8D1 (Homo sapiens) | OR8D2 (Homo sapiens) | OR8D4 (Homo sapiens) | OR8G1 (Homo sapiens) | OR8G5 (Homo sapiens) | OR8H1 (Homo sapiens) | OR8H2 (Homo sapiens) | OR8H3 (Homo sapiens)

COCCC(C)(C)S
inactive: OR8D1 (Homo sapiens)

Cc1cnc(C)c(C)n1
inactive: all assays above

CCC=CCCOC(C)=O
inactive: OR8D1 (Homo sapiens)

CCOC(=O)C=Cc1ccccc1
inactive: OR8D1 (Homo sapiens)

CC(=O)OCCC(C)C
inactive: OR8D1 (Homo sapiens)

CC1=CCC2CC1C2(C)C (centres undefined)
inactive: OR8D1 (Homo sapiens)

CSCCC=O
inactive: OR8D1 (Homo sapiens)

CC(=O)O
inactive: OR8D1 (Homo sapiens)

CCC=O
inactive: OR8D1 (Homo sapiens)

CCCCC(CC)CCC(=O)O (centres undefined)
inactive: OR8D1 (Homo sapiens)

O=c1ccc2ccccc2o1
inactive: OR8D1 (Homo sapiens)

CSSc1ccoc1C
inactive: OR8D1 (Homo sapiens)

C=C(C)c1ccc(C)cc1
inactive: OR8D1 (Homo sapiens)

CCC1OC(=O)C(O)=C1C (centres undefined)
active: OR8D1 (Homo sapiens)
inactive: all other assays above
